From ChEMBL document CHEMBL1122552, “Synthesis and biological evaluation of 6-amino-1H-pyrrolo[3,2-c]pyridin-4(5H)-one (3,7-dideazaguanine)” (1984) come the findings set out here.

One assay deals with Human alphaherpesvirus 2. Put plainly: The minimum inhibitory concentration required to reduce HSV-2 (G) induced cytopathogenicity in primary rabbit kidney cells by 50%. In kind it is functional. A digest of the protocol:
(§1)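 Inhibition of virus-induced cytopathogenicity in primary rabbit kidney cells. The minimal inhibitory concentration (μg/mL) is the one reducing cytopathogenicity by 50%, scored when cytopathogenicity was complete in virus-infected untreated controls. Minimal cytotoxic concentration was taken as the one causing microscopically detectable change in cell morphology; 400 μg/mL was the highest concentration tested.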

A further assay deals with Human alphaherpesvirus 1. Put plainly: The minimum inhibitory concentration required to reduce HSV-1(KOS) induced cytopathogenicity in primary rabbit kidney cells by 50%. The assay is classed as functional. The method, boiled down: as §1
(In general: Cytopathic effects are the visible damage that an infection or toxin causes in cultured cells.)

Assay [1] can be described thus: Ability to inhibit growth of TG-1 cells (a mutant cell line resistant to 6-thioguanine and lacks hypoxanthine-guanine phosphoribosyltransferase) was determined.
The next assay deals with AA6. Put plainly: Ability to inhibit growth of AA-6 cells (a mutant cell line resistant to 8-azaadenine and lacks […]) was determined. In kind it is functional. The settings on record: Cricetulus griseus. A digest of the protocol: (§2)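 Clonogenic growth assay: log-phase cells trypsinized, diluted in McCoy's 5A with dialyzed fetal calf serum, about 200 cells per dish. Cells were grown at 0.5–3000 μM for 7 days at 37.5 °C in humidified CO2, then fixed in 10% formaldehyde and stained with 0.1% crystal violet. The minimum inhibitory concentration is the lowest tested concentration giving clones of fewer than 50 cells.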

The subject of the next assay is CHO. Put plainly: Ability to inhibit growth of CHO cells was determined. In kind it is functional. The note with it: Cricetulus griseus. A digest of the protocol: as §2
For assay [2], the system named is Mus musculus. Put plainly: Compound was evaluated for median life span after tumor implantation at a dose of 400 mg/kg. In kind it is functional. The method, boiled down:
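P388 leukemia cells (10^6) implanted ip in groups of 6 BDF1 mice, with 30 untreated controls. Therapy began 24 h later: compound in saline given ip on days 1-5. Recorded median life span in days after implant, T/C %, and body-weight change of treated minus control animals.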

Assay [3] has as its system Mus musculus. Put plainly: Compound was evaluated for median life span after tumor implantation at a dose of 50 mg/kg. In kind it is functional. A digest of the protocol: (§3)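 P388 leukemia cells (10^6) implanted ip in groups of 6 CDF1 mice, with 30 untreated controls. Therapy began 24 h later: compound in saline given ip on days 1-5. Recorded median life span in days after implant, T/C %, and body-weight change of treated minus control animals.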

Assay [4] relates to Mus musculus. Put plainly: Compound was evaluated for value at a dose of 100 mg/kg. The assay is classed as functional. The method, boiled down: (§4)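 Experiment 1: 10^6 P388 cells implanted ip in groups of 6 CDF1 mice, with 30 untreated controls. Therapy began 24 h later: saline solution given ip on days 1-5. Value is T/C, %, of median life span (days postimplant) against untreated controls.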

The test system of assay [5] is Mus musculus. Put plainly: Compound was evaluated for value at a dose of 400 mg/kg. In kind it is functional. A digest of the protocol: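 Experiment 2: 10^6 P388 cells implanted ip in groups of 6 BDF1 mice, with 30 untreated controls. Therapy began 24 h later: saline solution given ip on days 1-5. Value is T/C, %, of median life span (days postimplant) against untreated controls.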

Assay [6] has as its system Mus musculus. Put plainly: Effect on mice inoculated with P388 Lymphocytic leukemia, was studied. Compound dose is 200 mg/kg (Exp-1)Average animal body weight change of test group minus that of control animals. In kind it is functional. The method, boiled down: (§5)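 Experiment 1: P388 cells (10^6) implanted ip in CDF1 mice, 6 per group, 30 untreated controls. Dosing in saline, ip, on days 1-5, starting 24 h after implant. Reported value is the mean body weight change of the treated group minus that of the controls, in g.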

The test system of assay [7] is Mus musculus. Put plainly: Effect on mice inoculated with P388 Lymphocytic leukemia, was studied. Compound dose is 400 mg/kg (Exp-1)Average animal body weight change of test group minus that of control animals. The assay is classed as functional.
A further assay concerns Coxsackievirus. Put plainly: The minimum inhibitory concentration required to reduce Coxsackie virus type B4 induced cytopathogenicity in primary rabbit kidney cells by 50%. The assay is classed as functional.
Assay [8] deals with Mus musculus. Put plainly: Effect on mice inoculated with P388 Lymphocytic leukemia, was studied. Compound dose is 50 mg/kg (Exp-1)Average animal body weight change of test group minus that of control animals. The assay is classed as functional. A digest of the protocol:
as §5

Assay [9] concerns Mus musculus. Put plainly: Compound was evaluated for value at a dose of 50 mg/kg. In kind it is functional. The method, boiled down: as §4
The subject of assay [10] is Mus musculus. Put plainly: Compound was evaluated for median life span after tumor implantation at a dose of 200 mg/kg. In kind it is functional. A digest of the protocol: as §3
Assay [11] relates to Mus musculus. Put plainly: Compound was evaluated for median life span after tumor implantation at a dose of 100 mg/kg. The assay is classed as functional. The method, boiled down: as §3
Assay [12] relates to Mus musculus. Put plainly: Compound was evaluated for value at a dose of 200 mg/kg. In kind it is functional. The method, boiled down: as §4
For assay [13], the system named is Mus musculus. Put plainly: Effect on mice inoculated with P388 Lymphocytic leukemia, was studied. Compound dose is 100 mg/kg (Exp-1)Average animal body weight change of test group minus that of control animals. The assay is classed as functional. A digest of the protocol:
as §5

In assay [14] the test system is Vesicular stomatitis virus. Put plainly: The minimum inhibitory concentration required to reduce VSV induced cytopathogenicity in primary rabbit kidney cells by 50%. In kind it is functional.

The term T/C denotes the result in the treated group divided by that in the control group, in per cent.

In brackets after ≈: the same amount, converted by molar mass. A value given as a limit tells only on which side of the number the result lay.

Turning to `NC(=O)c1ncn([C@@H]2O[C@H](CO)[C@@H](O)[C@H]2O)n1` [RIBAVIRIN], the MIC against Human alphaherpesvirus 2 and in the assay on Human alphaherpesvirus 1 was above 400 µg/mL in each case.
Consider `Nc1cc2[nH]cnc2c(=O)[nH]1` [DEZAGUANINE], for which the MIC in assay [1] is 1500 µM (≈ 225 µg/mL); in the assay on Human alphaherpesvirus 2, 150 µg/mL (≈ 999 µM); in the assay with Human alphaherpesvirus 1, 4 µg/mL (≈ 26.6 µM); against AA6, 500 µM (≈ 75.1 µg/mL); in the assay with CHO it was 10 µM (≈ 1.5 µg/mL).
On to `Nc1ncnc2c1ncn2C[C@H](O)CO` [(S)-DHPA], for which the MIC in the assay on Human alphaherpesvirus 2 and against Human alphaherpesvirus 1 was above 400 µg/mL in each case.
For the molecule `Nc1cc2[nH]ccc2c(O)n1`, the Median life span came to 16.3 days with Mus musculus [2], 11.7 days in the assay on Mus musculus [3], 12.4 days in the assay on Mus musculus [10] and 12.3 days with Mus musculus [11]. In addition, the MIC was 1000 µM (≈ 149 µg/mL) in [1]; above 400 µg/mL with Coxsackievirus; above 400 µg/mL in the assay with Human alphaherpesvirus 2; above 400 µg/mL in the assay with Human alphaherpesvirus 1; 1000 µM (≈ 149 µg/mL) in the assay with AA6; 1000 µM (≈ 149 µg/mL) in the assay on CHO. The molecule also gave an MIC in assay [14] above 400 µg/mL. Moreover, the T/C in the assay on Mus musculus [4] came out at 113%; in the assay on Mus musculus [5], 126%; in the assay with Mus musculus [9], 108%; in the assay on Mus musculus [12], 114%. For the same molecule, the Activity in the assay on Mus musculus [6] was -1.6 g; in the assay on Mus musculus [7], -0.7 g; in the assay on Mus musculus [8] it was -0.2 g; with Mus musculus [13], -0.6 g.
